# KCNQ1 block – blocks the human KCNQ1 potassium channel. CHO-K1 KCNQ1, FluxOR thallium flux fluorescence; stronger effect = higher value. B-score at 10 µM. 310,000 compounds, 1.3% hits. P51787;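 active means compounds whose thallium flux B-score, printed positive for inhibition, exceeds three library SD while starting fluorescence stays within three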;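 further: channel opened by potassium depolarization with thallium stimulus after 20 min compound exposure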
# hERG rescue – hERG (human) protection from proarrhythmic block; activation (rescue from dofetilide block), less the hit threshold, % at 10 µM; CHO-hERG, FluxOR thallium flux, dofetilide IC70 present; 310,000 compounds, 0.51% hits; AID 1511; Q12809;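 active means activation above the mean of controls blocked by dofetilide plus 5 SD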;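 further: thallium influx through hERG after potassium depolarization seen as dye fluorescence rise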
# KCNK9 block – human KCNK9 channel inhibition; HEK293 KCNK9, FluxOR thallium flux fluorescence; stronger effect = lower value; B-score at 10 µM; 310,000 compounds, 1.2% hits;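 active means ratio B-score over 3 SD below the library mean, with starting fluorescence within 5 SD of its mean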;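 further: negative B-score means less thallium flux so channel inhibition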
# KCNK3 block – human KCNK3 channel inhibition, primary screen; O14649; AID 602410; CHO-KCNK3 thallium flux, FluxOR fluorescence; stronger effect = lower value; B-score at 10 µM; 340,000 compounds, 0.84% hits;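 active means B-score under library mean minus 4 SD, starting fluorescence ratio at most library mean plus 5 SD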;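 further: more negative B-score means stronger inhibition of thallium flux through KCNK3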
# Target sequence (O14649 whole entry, looked up): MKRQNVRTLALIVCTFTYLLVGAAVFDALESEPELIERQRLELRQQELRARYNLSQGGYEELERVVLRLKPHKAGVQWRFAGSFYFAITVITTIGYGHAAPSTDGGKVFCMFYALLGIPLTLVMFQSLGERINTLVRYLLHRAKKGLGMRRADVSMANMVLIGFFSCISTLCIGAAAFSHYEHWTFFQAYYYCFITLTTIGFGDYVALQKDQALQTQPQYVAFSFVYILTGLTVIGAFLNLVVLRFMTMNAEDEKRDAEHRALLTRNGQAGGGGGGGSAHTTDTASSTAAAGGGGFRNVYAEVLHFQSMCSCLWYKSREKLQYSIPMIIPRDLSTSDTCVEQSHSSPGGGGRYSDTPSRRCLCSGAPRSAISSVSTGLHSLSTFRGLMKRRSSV
# KCNQ1 act – potentiates or activates the human KCNQ1 potassium channel; CHO-K1 KCNQ1, thallium flux FluxOR fluorescence; stronger effect = higher value; B-score at 10 µM; AID 2648; P51787; 310,000 compounds, 0.35% hits;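 active means fluorescence ratio B-score, a plate-corrected score, at least three library SD, with initial intensity B-score within 5 SD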
#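 assay system = KCNQ1-transfected CHO-K1 cells | medium = assay buffer with matched DMSO | probe or stimulus = depolarizing K+/Tl+ stimulus, K2SO4 and Tl2SO4 each 12.5 mM in 5x stock | dosing = single dose | incubation = dye 90 min, compound 20 min, room temperature | detection = kinetic FluxOR fluorescence, 10 s baseline plus 110 s post-stimulus | evaluation = ratio B score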
# Numbers without * were called inactive; i = inactive; . = no result given. Shown are actives, neighbours in structure and some others; about 3.1% of the full set was active somewhere.
SMILES,KCNQ1 block,hERG rescue,KCNK9 block,KCNK3 block,KCNQ1 act
Fc1ccc2nc(Nc3ccccc3)sc2c1,i,-12,i,i,i
CC1CCC/C=C/C(=O)c2c(O)cc(O)cc2CC(=O)O1 (stereo not drawn),7*,-16,i,i,i
O=[N+]([O-])c1ccc(Cl)c(/C=N/N2CCN(c3ccccc3)CC2)c1,i,0,-7.8*,i,i
Cn1c(=O)c(C#N)c(-c2ccc(F)cc2)c2cc(C(=O)c3cc(Cl)cc(Cl)c3O)cnc21,11*,-15,i,i,i
COc1ccc(CN(C(=O)CSc2nnc(-c3ccccc3C)o2)c2ccc(F)cc2)cc1,6*,-15,i,i,i
CC(=O)Nc1ccc(NC(=O)C(C)OC(=O)c2ccccc2NS(=O)(=O)c2cccs2)cc1 (stereo not drawn),i,-11,i,i,i
CC(=O)OCC1O[C@@H](O[C@@H]2C[C@H]3C(C)(C)[C@H](OC(C)=O)CC[C@]3(C)[C@H]3CC[C@]45C[C@]4(CC[C@H]5[C@@H](C)C[C@@H](O)[C@H](O)C(C)(C)O)[C@@]32C)[C@H](O)[C@@H](O)[C@@H]1O (stereo partly drawn),i,6.5*,i,.,i
O=C(NC(=S)Nc1ccc(Br)cn1)c1cccs1,i,4,i,i,13*
CC(NC(=O)C(=O)NCCN1CCN(C(=O)c2ccc([N+](=O)[O-])cc2)CC1)c1ccccc1 (stereo not drawn),i,-7,i,i,i
Cc1c(/C=N/Nc2nc3ccccc3[nH]2)c2ccccc2n1C,7*,-17,i,i,i
COc1ccc(Cl)cc1NC(=O)CN(C)C(=O)c1cn2ccccc2n1,.,.,.,i,.
COCCCn1c(N)c(-c2nc3ccccc3n2C)c2nc3ccccc3nc21,i,-30,i,i,i
CCCCCCSC1=C(C#N)C(c2ccccc2)CC(=O)N1 (stereo not drawn),i,2,-7.2*,i,i
Clc1ccc2c(N/N=C/c3cccc(Br)c3)ccnc2c1,9*,-3,i,i,i
COc1cccc(C2N=C(c3ccccc3C)NO2)c1OC (stereo not drawn),i,-4,i,i,i
COc1cccc(-c2nc(NCc3ccccc3)c3ccccc3n2)c1O,i,-10,i,i,i
O=c1[nH]c(=S)[nH]c2sc3c(c12)CCCCCC3,i,-3,i,i,10*
Cc1nc2c(C(=O)NCCC(C)C)c[nH]n2c(=O)c1Cc1ccccc1F,6*,-10,i,i,i
CC(C)c1ccc(C(=O)NN2C(=O)C3CCCCC3C2=O)cc1 (stereo not drawn),i,-5,i,i,i
CN1CCN(C(=O)c2ccc(CSc3ccc(Cl)cc3)cc2)CC1,i,-13,i,i,i
COc1ccc(-c2nn(C)c3sc(C(=O)NCc4ccco4)cc23)cc1OC,i,-1,i,i,i
CCOc1cc(C2Nc3ccccc3C(=O)N2c2ccccc2OC)ccc1O (stereo not drawn),i,19*,i,i,i
CC(=O)[C@]1(O)Cc2c(O)c3c(c(O)c2[C@@H](O[C@H]2C[C@H](N)[C@H](O)[C@H](C)O2)C1)C(=O)c1ccccc1C3=O,21*,-49,i,.,i
Cn1c2ccccc2c2cc(/C=N/NC(=O)c3cc(O)cc(O)c3)ccc21,i,-7,i,i,i
COc1ccc(NC(=O)NCCCCc2ccccc2)c(OC)c1,i,4.6*,i,i,i
SMILES,KCNQ1 block,hERG rescue,KCNK9 block,KCNK3 block,KCNQ1 act
COc1ccc(C)cc1NC(=O)CN1C(=O)COc2ccc(S(=O)(=O)N3CCOCC3)cc21,i,-2,i,i,i
COCCN(CC(=O)Nc1cc(Cl)ccc1-n1cncn1)Cc1nc2ccccc2c(=O)[nH]1,.,.,.,i,.
COc1ccc(-n2c(SC(C)C(=O)Nc3ncc(Cl)cc3Cl)nc3ccccc32)cc1 (stereo not drawn),i,-14,-16*,i,i
O=C(Nc1ccc(Cl)c(Cl)c1)c1ccc(Cl)c(Cl)c1,7*,-7,i,i,i
Cc1cc(/C=N/NC(=O)COc2cccc3cccnc23)c(C)n1-c1ccc(O)cc1,i,-3,i,i,i
CSc1ncccc1C(=O)Nc1nc2ccc(Oc3ccccc3)cc2s1,i,-29,i,i,i
